System: HEK-293T
Assay: Multiplex assay against HEK293T
Format: toxicity, cell-based
Conditions: human
Method in brief: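 Live cells carried four stains from seeding: Hoechst33342, BioTracker Green Microtubule Cytoskeleton Dye, MitoTracker Red and Annexin V Alexa Fluor 680. They were imaged on a CQ1 microscope at 37°C and 5% CO2 after compound addition. Using CellPathfinder machine-learning gating, cells were split into Hoechst high-intensity objects or normal cells, normal cells into healthy, pyknosed or fragmented nuclei, and pyknosed cells into mitotic or apoptotic; tubulin, mitochondrial-mass and membrane-permeability phenotypes are per cents of healthy-nucleus cells.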

[1] = 12 h, 1 µM, compound concentration 1 uM, replicate 1
[2] = 12 h, 1 µM, compound concentration 1 uM, replicate 2
[3] = 12 h, 10 µM, compound concentration 10 uM, replicate 1
[4] = 12 h, 10 µM, compound concentration 10 uM, replicate 2
[5] = 24 h, 1 µM, compound concentration 1 uM, replicate 1
[6] = 24 h, 1 µM, compound concentration 1 uM, replicate 2
[7] = 24 h, 10 µM, compound concentration 10 uM, replicate 1
[8] = 24 h, 10 µM, compound concentration 10 uM, replicate 2
[9] = 48 h, 1 µM, compound concentration 1 uM, replicate 1
[10] = 48 h, 1 µM, compound concentration 1 uM, replicate 2
[11] = 48 h, 10 µM, compound concentration 10 uM, replicate 1
[12] = 48 h, 10 µM, compound concentration 10 uM, replicate 2

**Q.** Which results are given for O=C1[C@H](Cc2ccc(O)cc2)N2C(=O)CCN(C(=O)NCc3ccccc3)[C@H]2CN1Cc1cccc2ccccc12?
**A.** Population Apoptotic (%) [1]: 44%; Population Fragmented Nuclei (%) [1]: 6%; Population Healthy Nuclei (%) [1]: 80%; Population Hoechst High Intensity Objects (%) [1]: 6%; Population Membrane Permeable-Phenotype (%) [1]: 0%; Population Mitochondria Different-Phenotype (%) [1]: 54%; Population Mitotic Cells (%) [1]: 55%; Population Normal (%) [1]: 93%; Population Pyknosed Nuclei (%) [1]: 12%; Population Tubulin-Different-Phenotype (%) [1]: 46%; Total Cell Count [1]: 374; Population Apoptotic (%) [2]: 46%; Population Fragmented Nuclei (%) [2]: 7%; Population Healthy Nuclei (%) [2]: 78%; Population Hoechst High Intensity Objects (%) [2]: 8%; Population Mitochondria Different-Phenotype (%) [2]: 68%; Population Mitotic Cells (%) [2]: 53%; Population Normal (%) [2]: 91%; Population Pyknosed Nuclei (%) [2]: 13%; Population Tubulin-Different-Phenotype (%) [2]: 33%; Total Cell Count [2]: 259; Population Apoptotic (%) [3]: 68%; Population Fragmented Nuclei (%) [3]: 5%; Population Healthy Nuclei (%) [3]: 74%; Population Hoechst High Intensity Objects (%) [3]: 11%; Population Membrane Permeable-Phenotype (%) [3]: 0%; Population Mitochondria Different-Phenotype (%) [3]: 90%; Population Mitotic Cells (%) [3]: 31%; Population Normal (%) [3]: 88%; Population Pyknosed Nuclei (%) [3]: 20%; Population Tubulin-Different-Phenotype (%) [3]: 76%; Total Cell Count [3]: 340; Population Apoptotic (%) [4]: 60%; Population Healthy Nuclei (%) [4]: 82%; Population Hoechst High Intensity Objects (%) [4]: 14%; Population Mitochondria Different-Phenotype (%) [4]: 93%; Population Mitotic Cells (%) [4]: 40%; Population Normal (%) [4]: 85%; Population Pyknosed Nuclei (%) [4]: 11%; Population Tubulin-Different-Phenotype (%) [4]: 67%; Total Cell Count [4]: 257; Population Apoptotic (%) [5]: 23%; Population Fragmented Nuclei (%) [5]: 7%; Population Healthy Nuclei (%) [5]: 80%; Population Hoechst High Intensity Objects (%) [5]: 7%; Population Membrane Permeable-Phenotype (%) [5]: 0%; Population Mitochondria Different-Phenotype (%) [5]: 49%; Population Mitotic Cells (%) [5]: 76%; Population Normal (%) [5]: 92%; Population Pyknosed Nuclei (%) [5]: 11%; Population Tubulin-Different-Phenotype (%) [5]: 38%; Total Cell Count [5]: 470; Population Apoptotic (%) [6]: 55%; Population Fragmented Nuclei (%) [6]: 8%; Population Healthy Nuclei (%) [6]: 77%; Population Hoechst High Intensity Objects (%) [6]: 8%; Population Mitochondria Different-Phenotype (%) [6]: 47%; Population Mitotic Cells (%) [6]: 45%; Population Normal (%) [6]: 91%; Population Pyknosed Nuclei (%) [6]: 14%; Population Tubulin-Different-Phenotype (%) [6]: 24%; Total Cell Count [6]: 305; Population Apoptotic (%) [7]: 68%; Population Fragmented Nuclei (%) [7]: 7%; Population Healthy Nuclei (%) [7]: 75%; Population Hoechst High Intensity Objects (%) [7]: 11%; Population Membrane Permeable-Phenotype (%) [7]: 0%; Population Mitochondria Different-Phenotype (%) [7]: 94%; Population Mitotic Cells (%) [7]: 31%; Population Normal (%) [7]: 88%; Population Pyknosed Nuclei (%) [7]: 16%; Population Tubulin-Different-Phenotype (%) [7]: 65%; Total Cell Count [7]: 278; Population Apoptotic (%) [8]: 74%; Population Fragmented Nuclei (%) [8]: 9%; Population Healthy Nuclei (%) [8]: 77%; Population Hoechst High Intensity Objects (%) [8]: 14%; Population Mitochondria Different-Phenotype (%) [8]: 95%; Population Mitotic Cells (%) [8]: 25%; Population Normal (%) [8]: 85%; Population Pyknosed Nuclei (%) [8]: 12%; Population Tubulin-Different-Phenotype (%) [8]: 70%; Total Cell Count [8]: 249; Population Apoptotic (%) [9]: 30%; Population Fragmented Nuclei (%) [9]: 14%; Population Healthy Nuclei (%) [9]: 78%; Population Hoechst High Intensity Objects (%) [9]: 4%; Population Membrane Permeable-Phenotype (%) [9]: 0%; Population Mitochondria Different-Phenotype (%) [9]: 34%; Population Mitotic Cells (%) [9]: 69%; Population Normal (%) [9]: 95%; Population Pyknosed Nuclei (%) [9]: 6%; Population Tubulin-Different-Phenotype (%) [9]: 26%; Total Cell Count [9]: 730; Population Apoptotic (%) [10]: 50%; Population Fragmented Nuclei (%) [10]: 11%; Population Healthy Nuclei (%) [10]: 81%; Population Hoechst High Intensity Objects (%) [10]: 3%; Population Mitochondria Different-Phenotype (%) [10]: 29%; Population Mitotic Cells (%) [10]: 50%; Population Normal (%) [10]: 96%; Population Pyknosed Nuclei (%) [10]: 7%; Population Tubulin-Different-Phenotype (%) [10]: 19%; Total Cell Count [10]: 472; Population Apoptotic (%) [11]: 71%; Population Fragmented Nuclei (%) [11]: 8%; Population Healthy Nuclei (%) [11]: 79%; Population Hoechst High Intensity Objects (%) [11]: 10%; Population Membrane Permeable-Phenotype (%) [11]: 0%; Population Mitochondria Different-Phenotype (%) [11]: 94%; Population Mitotic Cells (%) [11]: 28%; Population Normal (%) [11]: 89%; Population Pyknosed Nuclei (%) [11]: 11%; Population Tubulin-Different-Phenotype (%) [11]: 63%; Total Cell Count [11]: 297; Population Apoptotic (%) [12]: 57%; Population Fragmented Nuclei (%) [12]: 11%; Population Healthy Nuclei (%) [12]: 73%; Population Hoechst High Intensity Objects (%) [12]: 20%; Population Mitochondria Different-Phenotype (%) [12]: 88%; Population Mitotic Cells (%) [12]: 42%; Population Normal (%) [12]: 79%; Population Pyknosed Nuclei (%) [12]: 14%; Population Tubulin-Different-Phenotype (%) [12]: 72%; Total Cell Count [12]: 232

Reference: ChEMBL document CHEMBL5058577, “EUbOPEN Chemogenomics Library 2 (Multiplex)” (2022)
